# In ChEMBL document CHEMBL4229380, “Arylureas derived from colchicine: Enhancement of colchicine oncogene downregulation activity” (Eur J Med Chem, 2018):
# Test system: HT-29
# Assay: Effect on c-MYC protein expression in human HT-29 cells assessed as c-MYC level at 5 nM after 48 hrs by ELISA
# Format: functional
# Conditions: not given
# How it was run: (§1)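 HT-29 cells (1.5×10^5 per well, 24 h pre-culture) were treated 48 h and washed in PBS. They were lysed in Tris pH 7.4 buffer with detergents, phosphatase inhibitors, PMSF and protease inhibitors. Lysates were adjusted to 200 µg/mL protein (Bradford) and total c-Myc or VEGFR-2 was measured by sandwich ELISA kit. Values are % of DMSO control, ≥3 measurements.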
row,Compound,Activity
1,COc1ccc(NC(=O)N[C@H]2CCc3cc(OC)c(OC)c(OC)c3-c3ccc(OC)c(=O)cc32)cc1,61%
2,COc1cc2c(c(OC)c1OC)-c1ccc(OC)c(=O)cc1[C@@H](NC(=O)Nc1ccc(F)cc1Cl)CC2,104%
3,COc1cc2c(c(OC)c1OC)-c1ccc(OC)c(=O)cc1[C@@H](NC(=O)Nc1ccc(F)cc1)CC2,105%
4,COc1cc2c(c(OC)c1OC)-c1ccc(OC)c(=O)cc1[C@@H](NC(=O)Nc1cccc(Cl)c1)CC2,87%

# Test system: HT-29
# Assay: Induction of apoptosis in human HT-29 cells assessed as apoptotic cells at 25 nM after 48 hrs by Annexin V-FITC staining-based flow cytometric analysis (reference value: 13 +/- 3%)
# Format: functional
# Conditions: not given
row,Compound,Activity
1,COc1cc2c(c(OC)c1OC)-c1ccc(OC)c(=O)cc1[C@@H](NC(=O)Nc1ccccc1C)CC2,34%

# Test system: HT-29
# Assay: Effect on VEGFR2 protein expression in human HT-29 cells assessed as VEGFR2 level at 5 nM after 48 hrs by ELISA
# Format: functional
# Conditions: not given
# How it was run: as §1
row,Compound,Activity
1,COc1ccc(NC(=O)N[C@H]2CCc3cc(OC)c(OC)c(OC)c3-c3ccc(OC)c(=O)cc32)cc1,95%
2,COc1cc2c(c(OC)c1OC)-c1ccc(OC)c(=O)cc1[C@@H](NC(=O)Nc1ccc(F)cc1Cl)CC2,15%
3,COc1cc2c(c(OC)c1OC)-c1ccc(OC)c(=O)cc1[C@@H](NC(=O)Nc1ccc(F)cc1)CC2,63%
4,COc1cc2c(c(OC)c1OC)-c1ccc(OC)c(=O)cc1[C@@H](NC(=O)Nc1cccc(Cl)c1)CC2,15%

# Test system: HT-29
# Assay: Effect on VEGF gene expression in human HT-29 cells assessed as VEGF level at 5 nM after 48 hrs by RT-qPCR analysis
# Format: functional
# Conditions: not given
# How it was run: (§2)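 HT-29 cells at 70–80% confluence were seeded at 1.5×10^5 per well and left 24 h, then treated 48 h, with DMSO as control. Total RNA was extracted and VEGF-A, c-Myc and hTERT were quantified by TaqMan qPCR, normalized to β-actin and to living cell number. Results are % expression versus control, at least three measurements.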
row,Compound,Activity
1,COc1ccc(NC(=O)N[C@H]2CCc3cc(OC)c(OC)c(OC)c3-c3ccc(OC)c(=O)cc32)cc1,70%
2,COc1cc2c(c(OC)c1OC)-c1ccc(OC)c(=O)cc1[C@@H](NC(=O)Nc1ccc(F)cc1Cl)CC2,64%
3,COc1cc2c(c(OC)c1OC)-c1ccc(OC)c(=O)cc1[C@@H](NC(=O)Nc1ccc(F)cc1)CC2,59%
4,COc1cc2c(c(OC)c1OC)-c1ccc(OC)c(=O)cc1[C@@H](NC(=O)Nc1cccc(Cl)c1)CC2,95%

# Test system: HT-29
# Assay: Induction of apoptosis in human HT-29 cells assessed as viable cells at 5 nM after 48 hrs by Annexin V-FITC staining-based flow cytometric analysis (reference value: 82 +/- 1%)
# Format: functional
# Conditions: HT-29, 48 h, read-out: Activity
row,Compound,viability at 0.005 µM
1,COc1ccc(NC(=O)N[C@H]2CCc3cc(OC)c(OC)c(OC)c3-c3ccc(OC)c(=O)cc32)cc1,64%
2,COc1cc2c(c(OC)c1OC)-c1ccc(OC)c(=O)cc1[C@@H](NC(=O)Nc1ccc(F)cc1Cl)CC2,46%
3,COc1cc2c(c(OC)c1OC)-c1ccc(OC)c(=O)cc1[C@@H](NC(=O)Nc1ccc(F)cc1)CC2,51%
4,COc1cc2c(c(OC)c1OC)-c1ccc(OC)c(=O)cc1[C@@H](NC(=O)Nc1cccc(Cl)c1)CC2,62%

# Test system: MCF7
# Assay: Antiproliferative activity against human MCF7 cells after 2 days by MTT assay
# Format: functional, cell-based
# Conditions: MCF7, 48 h
# How it was run: (§3)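 Cells (5×10^3 per well) in DMEM with 10% FBS, glucose, glutamine and antibiotics were exposed to serial dilutions (stocks in DMSO) for 2 days at 37 °C, 5% CO2. MTT was added for 3 h, formazan was dissolved in DMSO and absorbance read at 490 nm. Viability was taken as % of untreated cells. IC50 was read graphically from three independent experiments.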
row,Compound,IC50
1,COc1ccc(NC(=O)N[C@H]2CCc3cc(OC)c(OC)c(OC)c3-c3ccc(OC)c(=O)cc32)cc1,13 nM
2,COc1cc2c(c(OC)c1OC)-c1ccc(OC)c(=O)cc1[C@@H](NC(=O)Nc1cccc(Cl)c1)CC2,370 nM
3,COc1cc2c(c(OC)c1OC)-c1ccc(OC)c(=O)cc1[C@@H](NC(=O)Nc1ccccc1C)CC2,119 nM

# The next compounds have a lower IC50 than those just listed; values first:
row,IC50,Compound
1,1.2 nM,COc1cc2c(c(OC)c1OC)-c1ccc(OC)c(=O)cc1[C@@H](NC(=O)Nc1ccc(F)cc1Cl)CC2
2,10 nM,COc1cc2c(c(OC)c1OC)-c1ccc(OC)c(=O)cc1[C@@H](NC(=O)Nc1ccc(F)cc1)CC2

# Test system: HT-29
# Assay: Induction of apoptosis in human HT-29 cells assessed as apoptotic cells at 5 nM after 48 hrs by Annexin V-FITC staining-based flow cytometric analysis (reference value: 13 +/- 3%)
# Format: functional
# Conditions: not given
row,Compound,Activity
1,COc1ccc(NC(=O)N[C@H]2CCc3cc(OC)c(OC)c(OC)c3-c3ccc(OC)c(=O)cc32)cc1,35%
2,COc1cc2c(c(OC)c1OC)-c1ccc(OC)c(=O)cc1[C@@H](NC(=O)Nc1ccc(F)cc1Cl)CC2,53%
3,COc1cc2c(c(OC)c1OC)-c1ccc(OC)c(=O)cc1[C@@H](NC(=O)Nc1ccc(F)cc1)CC2,47%
4,COc1cc2c(c(OC)c1OC)-c1ccc(OC)c(=O)cc1[C@@H](NC(=O)Nc1cccc(Cl)c1)CC2,37%

# Test system: HEK293
# Assay: Antiproliferative activity against human HEK293 cells after 2 days by MTT assay
# Format: cell-based
# Conditions: HEK293, 48 h
# How it was run: as §3
row,Compound,IC50
1,COc1ccc(NC(=O)N[C@H]2CCc3cc(OC)c(OC)c(OC)c3-c3ccc(OC)c(=O)cc32)cc1,14 nM
2,COc1cc2c(c(OC)c1OC)-c1ccc(OC)c(=O)cc1[C@@H](NC(=O)Nc1ccc(F)cc1Cl)CC2,1.7 nM
3,COc1cc2c(c(OC)c1OC)-c1ccc(OC)c(=O)cc1[C@@H](NC(=O)Nc1ccc(F)cc1)CC2,13 nM
4,COc1cc2c(c(OC)c1OC)-c1ccc(OC)c(=O)cc1[C@@H](NC(=O)Nc1cccc(Cl)c1)CC2,4.6 nM
5,COc1cc2c(c(OC)c1OC)-c1ccc(OC)c(=O)cc1[C@@H](NC(=O)Nc1ccccc1C)CC2,44 nM

# Test system: HT-29
# Assay: Effect on hTERT gene expression in human HT-29 cells assessed as hTERT level at 5 nM after 48 hrs by RT-qPCR analysis
# Format: functional
# Conditions: not given
# How it was run: as §2
row,Compound,Activity
1,COc1ccc(NC(=O)N[C@H]2CCc3cc(OC)c(OC)c(OC)c3-c3ccc(OC)c(=O)cc32)cc1,91%
2,COc1cc2c(c(OC)c1OC)-c1ccc(OC)c(=O)cc1[C@@H](NC(=O)Nc1ccc(F)cc1Cl)CC2,80%
3,COc1cc2c(c(OC)c1OC)-c1ccc(OC)c(=O)cc1[C@@H](NC(=O)Nc1ccc(F)cc1)CC2,70%
4,COc1cc2c(c(OC)c1OC)-c1ccc(OC)c(=O)cc1[C@@H](NC(=O)Nc1cccc(Cl)c1)CC2,90%

# Test system: HT-29
# Assay: Induction of apoptosis in human HT-29 cells assessed as necrotic cells at 5 nM after 48 hrs by Annexin V-FITC staining-based flow cytometric analysis (reference value: 2 +/- 6%)
# Format: functional
# Conditions: not given
row,Compound,Activity
1,COc1ccc(NC(=O)N[C@H]2CCc3cc(OC)c(OC)c(OC)c3-c3ccc(OC)c(=O)cc32)cc1,1%
2,COc1cc2c(c(OC)c1OC)-c1ccc(OC)c(=O)cc1[C@@H](NC(=O)Nc1ccc(F)cc1Cl)CC2,1%
3,COc1cc2c(c(OC)c1OC)-c1ccc(OC)c(=O)cc1[C@@H](NC(=O)Nc1ccc(F)cc1)CC2,2%
4,COc1cc2c(c(OC)c1OC)-c1ccc(OC)c(=O)cc1[C@@H](NC(=O)Nc1cccc(Cl)c1)CC2,1%

# Test system: HT-29
# Assay: Induction of apoptosis in human HT-29 cells assessed as necrotic cells at 25 nM after 48 hrs by Annexin V-FITC staining-based flow cytometric analysis (reference value: 2 +/- 6%)
# Format: functional
# Conditions: not given
row,Compound,Activity
1,COc1cc2c(c(OC)c1OC)-c1ccc(OC)c(=O)cc1[C@@H](NC(=O)Nc1ccccc1C)CC2,2%

# Test system: HT-29
# Assay: Effect on c-MYC gene expression in human HT-29 cells assessed as c-MYC level at 5 nM after 48 hrs by RT-qPCR analysis
# Format: functional
# Conditions: not given
# How it was run: as §2
row,Compound,Activity
1,COc1ccc(NC(=O)N[C@H]2CCc3cc(OC)c(OC)c(OC)c3-c3ccc(OC)c(=O)cc32)cc1,55%
2,COc1cc2c(c(OC)c1OC)-c1ccc(OC)c(=O)cc1[C@@H](NC(=O)Nc1ccc(F)cc1Cl)CC2,58%
3,COc1cc2c(c(OC)c1OC)-c1ccc(OC)c(=O)cc1[C@@H](NC(=O)Nc1ccc(F)cc1)CC2,52%
4,COc1cc2c(c(OC)c1OC)-c1ccc(OC)c(=O)cc1[C@@H](NC(=O)Nc1cccc(Cl)c1)CC2,104%

# Test system: HeLa
# Assay: Antiproliferative activity against human HeLa cells after 2 days by MTT assay
# Format: functional, cell-based
# Conditions: 48 h
# How it was run: as §3
row,Compound,IC50
1,COc1ccc(NC(=O)N[C@H]2CCc3cc(OC)c(OC)c(OC)c3-c3ccc(OC)c(=O)cc32)cc1,6.5 nM
2,COc1cc2c(c(OC)c1OC)-c1ccc(OC)c(=O)cc1[C@@H](NC(=O)Nc1cccc(Cl)c1)CC2,8 nM
3,COc1cc2c(c(OC)c1OC)-c1ccc(OC)c(=O)cc1[C@@H](NC(=O)Nc1ccccc1C)CC2,32 nM

# More lines, now with the values ahead:
row,IC50,Compound
1,5 nM,COc1cc2c(c(OC)c1OC)-c1ccc(OC)c(=O)cc1[C@@H](NC(=O)Nc1ccc(F)cc1Cl)CC2
2,10 nM,COc1cc2c(c(OC)c1OC)-c1ccc(OC)c(=O)cc1[C@@H](NC(=O)Nc1ccc(F)cc1)CC2

# Test system: HT-29
# Assay: Induction of apoptosis in human HT-29 cells assessed as viable cells at 25 nM after 48 hrs by Annexin V-FITC staining-based flow cytometric analysis (reference value: 82 +/- 1%)
# Format: functional
# Conditions: HT-29, 48 h, read-out: Activity
row,Compound,viability at 0.025 µM
1,COc1cc2c(c(OC)c1OC)-c1ccc(OC)c(=O)cc1[C@@H](NC(=O)Nc1ccccc1C)CC2,64%

# Test system: HT-29
# Assay: Effect on VEGF protein expression in human HT-29 cells assessed as secreted VEGF level in culture media at 5 nM after 48 hrs by ELISA
# Conditions: not given
row,Compound,Activity
1,COc1ccc(NC(=O)N[C@H]2CCc3cc(OC)c(OC)c(OC)c3-c3ccc(OC)c(=O)cc32)cc1,44%
2,COc1cc2c(c(OC)c1OC)-c1ccc(OC)c(=O)cc1[C@@H](NC(=O)Nc1ccc(F)cc1Cl)CC2,67%
3,COc1cc2c(c(OC)c1OC)-c1ccc(OC)c(=O)cc1[C@@H](NC(=O)Nc1ccc(F)cc1)CC2,55%
4,COc1cc2c(c(OC)c1OC)-c1ccc(OC)c(=O)cc1[C@@H](NC(=O)Nc1cccc(Cl)c1)CC2,114%

# Test system: HT-29
# Assay: Antiproliferative activity against human HT-29 cells after 2 days by MTT assay
# Format: functional, cell-based
# Conditions: HT-29, 48 h
# How it was run: as §3
row,Compound,IC50
1,COc1ccc(NC(=O)N[C@H]2CCc3cc(OC)c(OC)c(OC)c3-c3ccc(OC)c(=O)cc32)cc1,4 nM
2,COc1cc2c(c(OC)c1OC)-c1ccc(OC)c(=O)cc1[C@@H](NC(=O)Nc1cccc(Cl)c1)CC2,4.3 nM
3,COc1cc2c(c(OC)c1OC)-c1ccc(OC)c(=O)cc1[C@@H](NC(=O)Nc1ccccc1C)CC2,26 nM

# Further lines, results first:
row,IC50,Compound
1,1.75 nM,COc1cc2c(c(OC)c1OC)-c1ccc(OC)c(=O)cc1[C@@H](NC(=O)Nc1ccc(F)cc1Cl)CC2
2,5 nM,COc1cc2c(c(OC)c1OC)-c1ccc(OC)c(=O)cc1[C@@H](NC(=O)Nc1ccc(F)cc1)CC2
